From ChEMBL document CHEMBL1149137, “Synthesis, screening, and molecular modeling of new potent and selective antagonists at the alpha 1d adrenergic receptor” (J Med Chem, 2004)

Tests used:
[1] = biological target: T1, Alpha-1D adrenergic receptor (Rattus norvegicus) (UniProt P23944); conditions: Aorta
T1 sequence (whole entry): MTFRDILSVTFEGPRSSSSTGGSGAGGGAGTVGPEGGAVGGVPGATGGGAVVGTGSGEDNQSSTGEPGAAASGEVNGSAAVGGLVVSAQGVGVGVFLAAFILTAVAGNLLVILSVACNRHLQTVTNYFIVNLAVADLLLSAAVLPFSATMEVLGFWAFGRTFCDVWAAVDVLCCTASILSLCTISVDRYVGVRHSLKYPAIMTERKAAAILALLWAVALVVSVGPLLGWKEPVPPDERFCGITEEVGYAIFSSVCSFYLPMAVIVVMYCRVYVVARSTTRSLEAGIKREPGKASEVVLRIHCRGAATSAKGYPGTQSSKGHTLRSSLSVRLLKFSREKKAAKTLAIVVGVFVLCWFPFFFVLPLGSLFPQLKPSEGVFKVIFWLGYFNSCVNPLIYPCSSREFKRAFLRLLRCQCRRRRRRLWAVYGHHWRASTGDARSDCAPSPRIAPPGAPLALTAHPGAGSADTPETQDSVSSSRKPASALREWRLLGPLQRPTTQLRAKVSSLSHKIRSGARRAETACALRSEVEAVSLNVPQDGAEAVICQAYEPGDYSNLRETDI

[2] = biological target: T2, Alpha-1A adrenergic receptor (Rattus norvegicus) (UniProt P43140); conditions: Vas deferens
T2 sequence (whole entry): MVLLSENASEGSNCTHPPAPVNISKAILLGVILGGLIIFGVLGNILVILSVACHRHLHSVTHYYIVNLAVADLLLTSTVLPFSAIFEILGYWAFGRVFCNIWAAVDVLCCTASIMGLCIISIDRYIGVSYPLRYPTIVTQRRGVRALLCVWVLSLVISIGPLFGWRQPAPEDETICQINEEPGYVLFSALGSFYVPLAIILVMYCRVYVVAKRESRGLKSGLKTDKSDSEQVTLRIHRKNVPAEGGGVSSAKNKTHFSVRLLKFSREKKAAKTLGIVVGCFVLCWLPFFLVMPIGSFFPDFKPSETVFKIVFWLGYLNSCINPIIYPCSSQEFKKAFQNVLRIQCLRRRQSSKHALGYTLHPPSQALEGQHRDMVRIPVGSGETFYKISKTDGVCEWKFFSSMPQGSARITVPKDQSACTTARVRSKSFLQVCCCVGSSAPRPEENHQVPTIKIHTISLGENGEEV

[3] = biological target: Alpha-1D adrenergic receptor (Homo sapiens) (UniProt P25100); experiment: Binding affinity to the adrenergic receptor alpha-1D of cloned human receptor
[4] = biological target: T3, 5-hydroxytryptamine receptor 1A (Homo sapiens, UniProt P08908); experiment: Binding affinity to human 5-hydroxytryptamine 1A receptor was measured using [3H]-8-hydroxy-2-(di-n-propylamine) tetraline [3H]8-OH-DPAT) as radioligand
T3 sequence (P08908 whole entry): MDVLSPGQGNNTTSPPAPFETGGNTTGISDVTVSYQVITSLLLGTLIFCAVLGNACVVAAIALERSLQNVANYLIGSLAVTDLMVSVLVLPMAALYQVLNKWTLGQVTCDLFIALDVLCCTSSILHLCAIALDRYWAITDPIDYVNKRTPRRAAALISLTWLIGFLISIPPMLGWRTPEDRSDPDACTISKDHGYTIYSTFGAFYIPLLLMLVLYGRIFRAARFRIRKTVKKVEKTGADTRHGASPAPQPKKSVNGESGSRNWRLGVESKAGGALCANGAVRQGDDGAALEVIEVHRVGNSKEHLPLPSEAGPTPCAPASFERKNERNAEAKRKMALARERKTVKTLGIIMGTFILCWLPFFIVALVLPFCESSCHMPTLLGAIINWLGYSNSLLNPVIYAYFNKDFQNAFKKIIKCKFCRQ

[5] = biological target: T1, Alpha-1D adrenergic receptor (Rattus norvegicus); experiment: Fraction involved in salt bridge interactions with Asp3:11 part of the alpha-1D adrenergic receptor
In short: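 Comparative models were built on a rhodopsin template and refined by energy minimization and MD. Docking used MCSS, and the value is the fraction of substituted phenylpiperazines forming a salt bridge with receptor Asp3:11.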

| Structure (SMILES) | pKB [1] | pKB [2] | Ki [3] | Ki [4] | Activity [5] |
| --- | --- | --- | --- | --- | --- |
| O=C1CC2(CCCC2)CCN1CCN1CCN(c2cc(Cl)ccc2Cl)CC1 | 8.89 | 7 | 0.11 nM |  |  |
| COc1ccccc1N1CCN(CCN2C(=O)CC3(CCCC3)CC2=O)CC1 [BMY-7378] |  |  |  | 0.8 nM | 0.3 |
| O=C1CC2(CCCC2)CC(=O)N1CCN1CCN(c2cc(Cl)ccc2Cl)CC1 | 8.99 |  | 0.13 nM |  | 0.4 |
